# According to ChEMBL document CHEMBL4152192, “Synthesis and anticancer activity evaluation of novel azacalix[2]arene[2]pyrimidines” (Eur J Med Chem, 2018):
# Calls of active or inactive are those of the source. No cut-off for these calls is given here.
# What was measured:
# [1] = system: A549; experiment: Antiproliferative activity against human A549 cells after 72 hrs by CCK-8 assay; assay type: functional, cell-based; conditions: A549, 72 h
# Summary of the method: (§1)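 Cells seeded at 5 × 10³/well; A549, MCF7 and SH-SY5Y grown in DMEM, CNE and L-02 in RPMI-1640 (10% FBS, pen/strep, 37 °C, 5% CO₂). Compounds in DMSO, diluted in medium; 72 h exposure versus DMSO vehicle. CCK-8 absorbance read at 450 nm; viability taken as treated/control absorbance, IC₅₀ from curve fit. Triplicate wells, three independent experiments.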
# [2] = system: MCF7; experiment: Antiproliferative activity against human MCF7 cells after 72 hrs by CCK-8 assay; assay type: functional, cell-based; conditions: MCF7, 72 h; summary of the method: as §1
# [3] = system: SH-SY5Y; experiment: Antiproliferative activity against human SH-SY5Y cells after 72 hrs by CCK-8 assay; assay type: functional, cell-based; summary of the method: as §1
# [4] = system: CNE; experiment: Antiproliferative activity against human CNE cells after 72 hrs by CCK-8 assay; assay type: functional, cell-based; summary of the method: as §1
# [5] = system: L02; experiment: Antiproliferative activity against human L02 cells after 72 hrs by CCK-8 assay; assay type: cell-based; conditions: L02, 72 h; summary of the method: as §1
# [6] = system: MCF7; experiment: Cell cycle arrest in human MCF7 cells assessed as accumulation of cells G1 phase at 0.3 uM after 24 hrs by propidium iodide/RNase A staining-based flow cytometric analysis (reference value: 60.6%); assay type: functional
# [7] = system: MCF7; experiment: Cell cycle arrest in human MCF7 cells assessed as accumulation of cells S phase at 0.3 uM after 24 hrs by propidium iodide/RNase A staining-based flow cytometric analysis (reference value: 6.75%); assay type: functional
# [8] = system: MCF7; experiment: Cell cycle arrest in human MCF7 cells assessed as accumulation of cells G2 phase at 0.3 uM after 24 hrs by propidium iodide/RNase A staining-based flow cytometric analysis (reference value: 35.08%); assay type: functional
# [9] = system: MCF7; experiment: Cell cycle arrest in human MCF7 cells assessed as accumulation of cells G1 phase at 0.6 uM after 24 hrs by propidium iodide/RNase A staining-based flow cytometric analysis (reference value: 60.6%); assay type: functional
# [10] = system: MCF7; experiment: Cell cycle arrest in human MCF7 cells assessed as accumulation of cells S phase at 0.6 uM after 24 hrs by propidium iodide/RNase A staining-based flow cytometric analysis (reference value: 6.75%); assay type: functional
# [11] = system: MCF7; experiment: Cell cycle arrest in human MCF7 cells assessed as accumulation of cells G2 phase at 0.6 uM after 24 hrs by propidium iodide/RNase A staining-based flow cytometric analysis (reference value: 35.08%); assay type: functional
# [12] = system: MCF7; experiment: Cell cycle arrest in human MCF7 cells assessed as accumulation of cells G1 phase at 1.2 uM after 24 hrs by propidium iodide/RNase A staining-based flow cytometric analysis (reference value: 60.6%); assay type: functional
# [13] = system: MCF7; experiment: Cell cycle arrest in human MCF7 cells assessed as accumulation of cells S phase at 1.2 uM after 24 hrs by propidium iodide/RNase A staining-based flow cytometric analysis (reference value: 6.75%); assay type: functional
# [14] = system: MCF7; experiment: Cell cycle arrest in human MCF7 cells assessed as accumulation of cells G2 phase at 1.2 uM after 24 hrs by propidium iodide/RNase A staining-based flow cytometric analysis (reference value: 35.08%); assay type: functional
# [15] = system: MCF7; experiment: Cell cycle arrest in human MCF7 cells assessed as accumulation of cells S phase after 24 hrs by propidium iodide/RNase A staining-based flow cytometric analysis; assay type: functional
# [16] = system: MCF7; experiment: Induction of apoptosis in human MCF7 cells assessed as improved staining brightness at 0.3 to 1.2 uM after 24 hrs by Hoechst 33342 staining-based fluorescence microscopic analysis; assay type: functional, cell-based
# Summary of the method: (§2)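 MCF7 exposed to 0.3, 0.6 or 1.2 µM for 24 h, then stained with 5 µg/mL Hoechst 33342 for 20 min at 37 °C under 5% CO₂. Nuclear morphology (brightness, chromatin condensation, fragmentation) examined by fluorescence microscopy at ×100.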
# [17] = system: MCF7; experiment: Induction of apoptosis in human MCF7 cells assessed as nuclear condensation at 0.3 to 1.2 uM after 24 hrs by Hoechst 33342 staining-based fluorescence microscopic analysis; assay type: functional, cell-based; summary of the method: as §2
# [18] = system: MCF7; experiment: Induction of apoptosis in human MCF7 cells assessed as nuclear fragmentation at 0.3 to 1.2 uM after 24 hrs by Hoechst 33342 staining-based fluorescence microscopic analysis; assay type: functional, cell-based; summary of the method: as §2
# [19] = system: MCF7; experiment: Induction of apoptosis in human MCF7 cells assessed as viable cells at 0.3 uM after 24 hrs by Annexin V-FITC/propidium iodide staining-based flow cytometric analysis (reference value: 97.5%); assay type: functional; conditions: MCF7, 24 h, read-out: Activity
# [20] = system: MCF7; experiment: Induction of apoptosis in human MCF7 cells assessed as early apoptotic cells at 0.3 uM after 24 hrs by Annexin V-FITC/propidium iodide staining-based flow cytometric analysis (reference value: 0.816%); assay type: functional
# [21] = system: MCF7; experiment: Induction of apoptosis in human MCF7 cells assessed as late apoptotic cells at 0.3 uM after 24 hrs by Annexin V-FITC/propidium iodide staining-based flow cytometric analysis (reference value: 1.22%); assay type: functional
# [22] = system: MCF7; experiment: Induction of apoptosis in human MCF7 cells assessed as viable cells at 0.6 uM after 24 hrs by Annexin V-FITC/propidium iodide staining-based flow cytometric analysis (reference value: 97.5%); assay type: functional; conditions: MCF7, 24 h, read-out: Activity
# [23] = system: MCF7; experiment: Induction of apoptosis in human MCF7 cells assessed as necrotic cells at 0.3 uM after 24 hrs by Annexin V-FITC/propidium iodide staining-based flow cytometric analysis (reference value: 0.426%); assay type: functional
# [24] = system: MCF7; experiment: Induction of apoptosis in human MCF7 cells assessed as early apoptotic cells at 0.6 uM after 24 hrs by Annexin V-FITC/propidium iodide staining-based flow cytometric analysis (reference value: 0.816%); assay type: functional
# [25] = system: MCF7; experiment: Induction of apoptosis in human MCF7 cells assessed as late apoptotic cells at 0.6 uM after 24 hrs by Annexin V-FITC/propidium iodide staining-based flow cytometric analysis (reference value: 1.22%); assay type: functional
# [26] = system: MCF7; experiment: Induction of apoptosis in human MCF7 cells assessed as necrotic cells at 0.6 uM after 24 hrs by Annexin V-FITC/propidium iodide staining-based flow cytometric analysis (reference value: 0.426%); assay type: functional
# [27] = system: MCF7; experiment: Induction of apoptosis in human MCF7 cells assessed as viable cells at 1.2 uM after 24 hrs by Annexin V-FITC/propidium iodide staining-based flow cytometric analysis (reference value: 97.5%); assay type: functional; conditions: MCF7, 24 h, read-out: Activity
# [28] = system: MCF7; experiment: Induction of apoptosis in human MCF7 cells assessed as early apoptotic cells at 1.2 uM after 24 hrs by Annexin V-FITC/propidium iodide staining-based flow cytometric analysis (reference value: 0.816%); assay type: functional
# [29] = system: MCF7; experiment: Induction of apoptosis in human MCF7 cells assessed as late apoptotic cells at 1.2 uM after 24 hrs by Annexin V-FITC/propidium iodide staining-based flow cytometric analysis (reference value: 1.22%); assay type: functional
# [30] = system: MCF7; experiment: Induction of apoptosis in human MCF7 cells assessed as necrotic cells at 1.2 uM after 24 hrs by Annexin V-FITC/propidium iodide staining-based flow cytometric analysis (reference value: 0.426%); assay type: functional
# [31] = system: MCF7; experiment: Induction of apoptosis in human MCF7 cells assessed as increase in caspase3 activation at 0.3 to 1.2 uM after 72 hrs by Western blot analysis; assay type: functional, cell-based
# Summary of the method: (§3)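 MCF7 exposed to 0.3, 0.6 or 1.2 µM for 72 h. Total protein (30 µg, BCA-quantified) run on SDS-PAGE and transferred to PVDF. Membranes blocked in 5% milk/TBS-0.05% Tween 20 for 2 h at room temperature, probed overnight at 4 °C with anti-cleaved caspase-3, caspase-9 and β-actin (loading control), then HRP anti-rabbit IgG; ECL detection.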
# [32] = system: MCF7; experiment: Induction of apoptosis in human MCF7 cells assessed as increase in caspase9 activation at 0.3 to 1.2 uM after 72 hrs by Western blot analysis; assay type: functional, cell-based; summary of the method: as §3
compound,measurement,setting,value
c1cc2nc(n1)Nc1cc(cc(N3CCCC3)c1)Nc1ccnc(n1)Nc1cc(cc(N3CCCC3)c1)N2,IC50,[1],0.94 µM
same,IC50,[2],0.58 µM
same,IC50,[3],1.82 µM
same,IC50,[4],46.5 µM
same,IC50,[5],25.6 µM
same,Activity,[6],55.71%
same,Activity,[7],11.54%
same,Activity,[8],34.8%
same,Activity,[9],56.54%
same,Activity,[10],17.49%
same,Activity,[11],25.13%
same,Activity,[12],52.9%
same,Activity,[13],38.08%
same,Activity,[14],7.88%
same,Activity,[15],Dose-dependent effect
same,Activity,[16],Active
same,Activity,[17],Active
same,Activity,[18],Active
same,viability at 0.3 µM,[19],92.7%
same,Activity,[20],5.76%
same,Activity,[21],1.35%
same,viability at 0.6 µM,[22],73.8%
same,Activity,[23],0.148%
same,Activity,[24],23.2%
same,Activity,[25],2.86%
same,Activity,[26],0.197%
same,viability at 1.2 µM,[27],69.1%
same,Activity,[28],26.6%
same,Activity,[29],4.2%
same,Activity,[30],0.232%
same,Activity,[31],Active
same,Activity,[32],Active
